Sampled rows, rich in hits. Any-hit rate of the full collection: about 1.9%.
M5 PAM: human M5 muscarinic receptor positive allosteric modulators, primary screen, CHO-K1 cells, Fluo-8 calcium fluorescence. activation, % at 3 µM. Muscarinic acetylcholine receptor M5 (Homo sapiens), P08912. CHO-K1 hM5, ACh EC20 PAM; 0% = ACh EC20, 100% = ACh EC100. 360,000 tested, 0.3% active;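 active = activation above the run cutoff, the mean activation of all test compounds plus 3 SD, cut at about 18% in these data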
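Assay system: CHO-K1 hM5 cells. Also added: acetylcholine at EC20 concentration, added after compound. Dosing: 3 µM, single dose. Times: compound preincubation 140 s before EC20 acetylcholine addition. Signal: Fluo-8 calcium fluorescence. Measure: % activation relative to EC20 and EC100 ACh responses. Repeats: singlicate, one well per test compound.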
CHRM5 antagonist: human M5 muscarinic receptor antagonists, primary screen, CHO cells, Fluo-8 calcium fluorescence. AID 624040, 2012. Muscarinic acetylcholine receptor M5 (Homo sapiens), P08912. 360,000 tested, 0.59% active. inhibition, % at 3 µM. CHO-hM5 cells, ACh EC80;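 active = inhibition above a per-plate cutoff, the mean of that plate's test compounds plus 3 SD, cut at about 27% in these data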
CHRM4 PAM: human M4 muscarinic receptor positive allosteric modulators, primary screen, CHO-K1 cells, Fluo-8 calcium fluorescence; Muscarinic acetylcholine receptor M4 (Homo sapiens), P08173; CHO-K1 hM4/Gqi5, ACh EC20; 0% = ACh EC20, 100% = maximal ACh; activation, % at 3 µM; 360,000 tested, 0.4% active; AID 624126, 2012;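 active = activation above its plate's cutoff, the mean activation of sample wells plus 3 SD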
Target sequence (P08173 whole entry, looked up): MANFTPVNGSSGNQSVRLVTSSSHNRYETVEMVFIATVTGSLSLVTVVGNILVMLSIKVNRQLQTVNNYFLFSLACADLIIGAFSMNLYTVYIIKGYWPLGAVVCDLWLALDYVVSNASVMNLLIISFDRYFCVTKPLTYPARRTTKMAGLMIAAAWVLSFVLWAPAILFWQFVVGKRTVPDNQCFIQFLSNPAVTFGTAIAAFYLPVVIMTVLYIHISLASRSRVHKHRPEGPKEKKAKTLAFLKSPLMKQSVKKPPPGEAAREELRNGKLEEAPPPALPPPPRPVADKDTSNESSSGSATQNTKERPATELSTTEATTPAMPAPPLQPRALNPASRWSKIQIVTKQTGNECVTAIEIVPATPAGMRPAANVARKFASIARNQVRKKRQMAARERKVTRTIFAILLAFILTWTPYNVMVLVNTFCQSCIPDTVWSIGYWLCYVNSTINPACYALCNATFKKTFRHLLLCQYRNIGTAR
M5 ag: human M5 muscarinic receptor agonists, primary screen, CHO-K1 cells, Fluo-8 calcium fluorescence; 360,000 tested, 0.19% active; activation, % at 3 µM; AID 624037, 2012; CHO-K1 hM5 cells; 0% DMSO wells, 100% maximal acetylcholine response;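 active = activation above the run's mean over test compounds plus 3 SD, cut at about 23% in these data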;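 note: signal is peak over basal fluorescence ratio across the kinetic read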
M4 ag: human M4 muscarinic receptor agonists, primary screen, CHO-K1 cells, Fluo-8 calcium fluorescence. CHO-K1 hM4/Gqi5; vehicle 0%, full acetylcholine response 100%. 360,000 tested, 0.14% active. activation, % at 3 µM;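 active = activation above the run mean over all test wells plus 3 SD, cut at about 32% in these data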;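 note: peak over basal fluorescence ratio per well then scaled between controls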
M4 antag: human M4 muscarinic receptor antagonists, primary screen, CHO cells, Fluo-8 calcium fluorescence. CHO-hM4 cells, ACh EC80. inhibition, % at 3 µM. 360,000 tested, 0.73% active;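 active = inhibition above its plate's cutoff, the mean inhibition of sample wells plus 3 SD, cut at about 27% in these data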
Numbers stand for hits; n = inactive.

SMILES	M5 PAM	CHRM5 antagonist	CHRM4 PAM	M5 ag	M4 ag	M4 antag
Cc1ccc(NC(=O)C2CCCN2S(=O)(=O)c2ccc3c(c2)CCC(=O)N3)cc1Cl (stereo not drawn)	n	n	n	n	n	n
CCN(CC)CCC(c1ccc(OC)cc1)c1c(O)cc(OC)cc1OC (stereo not drawn)	n	n	n	n	n	n
CN(N)c1nc(C(F)(F)F)nc2ccccc12	n	n	n	n	n	n
COc1ccc(N2CCN(C(=O)CN3CCN(C(c4ccccc4)c4ccccc4)CC3)CC2)cc1	n	n	n	n	n	28
CCOC(=O)[C@H]1[C@H]2COc3ccc(Cl)cc3[C@@H]2N2C(=O)CN(Cc3ccc(OC)cc3)C(=O)[C@@]12C	n	n	n	n	n	n
CC(C)(C)c1nnc(N/N=C/c2cc(Br)ccc2O)n(N)c1=O	n	n	n	n	n	34
CCOC(=O)CNCCC(=O)c1ccc(Br)cc1	n	n	n	n	n	n
COc1ccc(S(=O)(=O)Nc2ccccc2C(=O)Nc2nc(-c3ccc(F)cc3)cs2)cc1OC	n	43	n	n	n	33
O=C(Nc1ccccc1C(=O)O)c1cc(S(=O)(=O)N2CCCCCC2)ccc1Cl	n	n	n	n	n	n
CC1(C(=O)O)COC(c2ccc(Cl)cc2)OC1 (stereo not drawn)	n	n	n	n	n	n
Cc1[nH]c2ccc3c(ncn3CCC#N)c2c1C	n	n	n	n	n	30.5
Cc1cccnc1NC(=O)CNC(=O)c1ccccc1	n	n	n	n	n	n
CCOC(=O)CCc1c(C)c2ccc(OC3CCCCC3=O)cc2oc1=O (stereo not drawn)	n	n	n	n	n	34
Cc1ccc(NC(=O)c2snc3ccc(Cl)cc23)cc1C	n	31	n	n	n	n
Nc1[nH]nc2nc(N3CCCC3)nc(-c3ccccc3)c12	25.2	n	n	n	n	n
COc1cc(NC(=O)COC(=O)c2[nH]c(C)c(C(C)=O)c2C)cc(OC)c1	n	n	n	n	n	n
CCOc1ccc(-c2nc(CSCC(=O)N3CCN(c4cccc(OC)c4)CC3)c(C)o2)cc1	n	27	n	n	n	n
Cc1cccc(C)c1-n1c(C)cc(/C=C2\NC(=O)NC2=O)c1C	n	n	36	n	n	n
CCOC(=O)c1c(NC(=O)CN2C(=O)NC(C)(c3ccc(OC(F)F)cc3)C2=O)sc(C)c1C (stereo not drawn)	n	n	n	n	n	n
O=C(COC(=O)C1=COCCO1)Nc1ccccc1	n	n	n	n	n	n
Cc1nn(CC(=O)N2CCN(c3ccccc3)CC2)c(C)c1[N+](=O)[O-]	n	n	n	n	n	37
Cc1ccc(O)c([C@H](CCN(C(C)C)C(C)C)c2ccccc2)c1	n	99	n	n	n	100
CCC1=C(OC(=O)N(CC)CC)N2C(=O)OC(=NCC3CC3)[C@]2(Cc2ccccc2)[C@H]2C1=CC[C@H]1C(=O)NC(=O)[C@H]12	n	n	n	n	n	n
Cc1nc(NC(=O)c2ccco2)sc1-c1csc(Nc2ccc(Cl)cc2Cl)n1	n	n	n	47	n	n
Cc1ccccc1C(OCCN(C(C)C)C(C)C)c1ccccc1 (stereo not drawn)	n	99.2	n	n	n	98.7
SMILES	M5 PAM	CHRM5 antagonist	CHRM4 PAM	M5 ag	M4 ag	M4 antag
CCN(CC)CCNC(=O)c1ccc(N)cc1	n	n	n	n	n	29.4
O=C1N/C(=N\S(=O)(=O)Cc2ccccc2)S/C1=C/c1cc([N+](=O)[O-])ccc1O	n	40	n	89	50	n
O=C(C(Cc1ccccc1)n1cccc1)N1CCN(c2ccccc2)CC1 (stereo not drawn)	n	n	n	n	n	n
CCC(C)c1ccccc1OCCn1ccnc1 (stereo not drawn)	n	30	n	n	n	n
O=C(NC1CCCC1)c1ccc(S(=O)(=O)N2CCCC2)cc1	n	n	n	n	n	n
CC(C)(C)C(=O)NC(=S)NNC(=O)c1ccc(-c2ccccc2)cc1	n	97	n	101	141	98
CC(C)(C)n1nc2c(c1NC(=O)c1ccc(S(=O)(=O)N3CCCCC3)cc1)CS(=O)C2 (stereo not drawn)	32	n	n	n	n	n
Fc1ccc(/C=N/Nc2cc(N3CCOCC3)ncn2)cc1	n	n	n	n	n	n
COc1cc(NC(=O)c2cc3nc(C)cc(C)n3n2)c(OC)cc1Cl	n	n	28	n	n	n
Cn1c(SCC(=O)N2CCOCC2)nc2cccnc21	21	n	n	n	n	n
CCN(CC)S(=O)(=O)c1ccc(N2CCOCC2)c(NC(=O)c2ccc3ccccc3c2)c1	n	n	n	n	n	n
O=C(CSc1nc2ccccc2nc1N1CCCCC1)Nc1ccc(F)cc1	n	n	n	n	n	n
CC(=O)c1cccc(NC(=S)NC(=O)c2ccc(C)cc2)c1	n	n	26	n	n	n
CCOC(=O)CSc1nnc(NC(=O)CCc2ccccc2)s1	n	n	21.3	n	n	n
CC1(C)NC(=O)N(CC(=O)OCC(=O)c2ccc(F)cc2)C1=O	n	n	n	n	n	n
COc1ccc(NC(=S)NC(NC(=O)c2cccc(C)c2)C(Cl)(Cl)Cl)c([N+](=O)[O-])c1 (stereo not drawn)	n	n	n	n	n	n
COc1cc(NC(=O)c2ccc(F)cc2)c(OC)cc1Cl	n	n	n	n	n	n
O=C(O)[C@H]1CC=C[C@H]2CCN(Cc3ccc(Cl)c(Cl)c3)C(=O)[C@@H]12	n	n	n	n	n	n
CC(C)c1ccc(C(C(=O)NC2CCCCC2)N(C(=O)c2csnn2)C2CC2)cc1 (stereo not drawn)	n	n	n	n	n	n
Cc1ccc(C(=O)CCC(=O)Nc2ncccc2C)cc1	19	n	n	n	n	n
COc1cccc(-c2nc(CS(=O)(=O)CC(=O)N3CCN(C)CC3)c(C)o2)c1	n	n	n	52	n	n
Cc1csc(SCC(=O)NC(=O)NC(C)C)n1	n	n	n	n	n	n
COc1ccccc1NC(=O)c1ccc(NC(=O)COC(=O)C2CC2C)cc1 (stereo not drawn)	n	n	n	n	n	n
Cc1noc(C)c1S(=O)(=O)NCCN1CCN(c2ccccc2)CC1	n	n	17	n	n	n
CCCCc1cc(O)c(CCCC)c(O)c1	n	33.0	n	64.2	106.2	52.3
SMILES	M5 PAM	CHRM5 antagonist	CHRM4 PAM	M5 ag	M4 ag	M4 antag
CC(C)(C)c1ccc(C(O)CCCN2CCC(C(O)(c3ccccc3)c3ccccc3)CC2)cc1 (stereo not drawn)	n	n	n	n	n	n
Cc1ccc(NC(=O)CSc2ncnc3ccccc23)cc1S(=O)(=O)N1CCCCC1	n	30	n	n	n	n
CCCC(=O)Nc1ccc(C(=O)n2ccc(C)n2)cc1	n	n	n	n	n	n
Cc1ccc2c(Cl)c(C(=O)NCC(c3ccco3)N3CCCC3)sc2c1 (stereo not drawn)	n	27	n	n	n	n
CNC(=O)c1cc(C(=O)c2ccc(C(F)(F)F)cc2)c[nH]1	n	n	n	n	n	43
Cc1c(C)c2ccc(O)c(CN3CCCC3)c2oc1=O	n	n	n	n	n	n
CCNc1nc(SCC(=O)OC)nc(N2CCOCC2)n1	n	n	n	n	n	n
